Rin1 Abl inh – inhibitors of Rin1-Abl protein binding, primary screen, biochemical, TR-FRET | Tyrosine-protein kinase ABL1 (Homo sapiens) + Ras and Rab interactor 1 (Homo sapiens), … | inhibition, % at 7.35 µM | 360,000 tested, 0.4% active; in the data active means inhibition above about 5%, passing the limit was not always enough
Arrestin-AP2 inh – inhibitors of beta-arrestin/AP2 binding, primary screen, biochemical, GPCR trafficking, flow cytometry; inhibition, % at 10 µM; FITC-arrestin peptide / GST-AP2 beads; AP2 beta2 appendage carries R879A mutation; 340,000 tested, 0.31% active; AID 504490, 2011; beta-arrestin 1 C-terminal peptide binding to AP2 beta2-adaptin appendage (human);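 active means inhibition above a set limit, near 3 SD of compounds lacking own fluorescence, cut at about 54% in these data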;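 further: plate controls were DMSO wells for no effect and 5 µM unlabelled arrestin peptide for full effect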
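Material – GST-tagged AP2 beta2-adaptin appendage (R879A) on 4 µm glutathione beads · Probe or stimulus – fluorescein-tagged arrestin peptide at 50 nM final · Timing – 12 min plus 1 h, RT · Detection – bead flow cytometry, FITC channel · Read-out basis – inhibition as reduced fluorescein signal on beads, percent · Medium – PBS plus Tween 20 (0.05%) and BSA (0.1%)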
STK33 inh – inhibitors of purified STK33 kinase, primary screen, biochemical, ADP-Glo luminescence, homogeneous, cell-free; Serine/threonine-protein kinase 33 (Homo sapiens), Q9BYT3; AID 2661, 2010; 320,000 tested, 0.073% active; inhibition, % at 10 µM; MBP phosphorylation;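 active means inhibition at or above 25%, using the most active replicate where run in duplicate; inactive means inhibition below 25%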
Dyrk1A ADPGlo – rat Dyrk1A kinase inhibitors, primary screen, biochemical, single point, plate reader | 310,000 tested, 0.43% active | ADP-Glo luminescence, NFATc1 peptide | Dual specificity tyrosine-phosphorylation-regulated kinase 1A (Rattus norvegicus), Q63470 | AID 504441, 2011 | inhibition, % at 12.5 µM; in the data active means inhibition above about 50%;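 further: plate controls were vehicle with enzyme for no effect and no enzyme for full effect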
GSK3beta inhib – human GSK3beta kinase inhibitors, primary screen, biochemical, cell-free homogeneous, HTS. 300,000 tested, 0.038% active. Glycogen synthase kinase-3 beta (Homo sapiens), P49841. activity score (negative = inhibition), % at 10 µM. GST-GSK3beta kinase, ADP-Glo luminescence, 60 min; stronger effect = lower value. AID 2097, 2009;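 active means more than half of replicate wells score below -50%, meaning over 50% inhibition versus plate controls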;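 further: 0% = median DMSO wells and -100% = median GW8510 positive control wells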
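test system = GST-tagged human GSK3beta kinase, cell-free | reagent = 25 µM ATP with peptide substrate | dosing = one dose of 10 µM per compound | schedule = 60 min reaction, RT | detection = luminescent ADP-Glo measurement of ADP formed | control set = DMSO neutral wells and GW8510 at 20 µM as positive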
GSK3A inh – blockers of GSK3A enzyme activity – biochemical, luminescence, cell-free homogeneous, HTS, primary screen. GSK-3 alpha kinase, ADP-Glo luminescence, 60 min. Glycogen synthase kinase-3 alpha (Homo sapiens), P49840. 320,000 tested, 0.1% active. inhibition, % at 10 µM. AID 2650, 2010;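 active means more than half of replicates show inhibition above 20%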;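 further: GST-tagged GSK-3 alpha with peptide substrate and 25 µM ATP; 0% = DMSO neutral wells and 100% = GW8510 positive control wells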
Target sequence (P49840 whole entry, looked up): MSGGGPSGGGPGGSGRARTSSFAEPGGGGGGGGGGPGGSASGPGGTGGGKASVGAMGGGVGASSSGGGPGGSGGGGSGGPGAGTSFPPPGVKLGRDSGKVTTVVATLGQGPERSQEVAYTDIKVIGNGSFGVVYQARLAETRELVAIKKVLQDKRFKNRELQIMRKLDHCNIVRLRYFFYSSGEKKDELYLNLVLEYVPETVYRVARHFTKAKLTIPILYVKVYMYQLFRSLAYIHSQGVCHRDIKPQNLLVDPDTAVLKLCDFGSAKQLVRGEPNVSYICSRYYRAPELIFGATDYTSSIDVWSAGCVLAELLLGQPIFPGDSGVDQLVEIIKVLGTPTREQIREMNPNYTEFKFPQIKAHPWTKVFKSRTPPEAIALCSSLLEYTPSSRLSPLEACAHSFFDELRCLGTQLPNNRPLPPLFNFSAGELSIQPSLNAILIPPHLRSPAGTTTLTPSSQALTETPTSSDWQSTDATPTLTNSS
Arr-AP2 CP1 – inhibitors of arrestin peptide binding to AP2, confirmation, biochemical, cherry pick 1, flow cytometry beads | shares compounds with Arrestin-AP2 inh | GST-AP2 beads, FITC arrestin peptide binding; GST-fused beta2-adaptin appendage, R879A mutant | inhibition, % at 10 µM | 1,300 tested, 2% active | AID 504908, 2011;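 active means inhibition above a set limit, roughly 3 SD of non-fluorescent compound noise, cut at about 38% in these data; inactive means inhibition at or below that limit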;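 further: loss of bead fluorescence from 50 nM FITC arrestin peptide bound to appendage; 0% = negative control wells and 100% = excess unlabelled arrestin peptide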
GST-FITC bead – GST-fluorescein capture on glutathione beads, confirmation, artefact control for arrestin-AP2 inhibitor project, biochemical, cherry pick 1, flow cytometry | 1,300 tested, 2% active | shares compounds with Arrestin-AP2 inh | AID 588338, 2011 | inhibition, % at 10 µM | GST-fluorescein binding to GSH beads, fluorescence, counter-screen;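 active means inhibition above 50%, about 3 SD of the inhibition seen with non-fluorescent compounds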;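 further: fluorescein maleimide labelled GST captured on 4 micron glutathione beads; higher means more loss of bead fluorescence from quenching or blocked binding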
* hit, by the source's call. In the library only some 0.99% were active in any assay of this set; here they are far more common.

For Cc1occc1C(=O)N/N=C/C1=C(N2CCOCC2)C(=C\c2ccc(Cl)cc2Cl)/CC1 the results were Rin1 Abl inh 2.8, Arrestin-AP2 inh 98.1*, STK33 inh -0.9, Dyrk1A ADPGlo -52.4, GSK3beta inhib 0.6, GSK3A inh 1.5, Arr-AP2 CP1 3.1 and GST-FITC bead 2.1.
`CCOC(=O)Cn1c(=O)cc(C)c2cccc(C)c21` gave Rin1 Abl inh 0.4, Arrestin-AP2 inh 8.0, STK33 inh 0.7, Dyrk1A ADPGlo 2.3, GSK3beta inhib -3.6 and GSK3A inh -0.7.
Screening CC1CCCC(=NNC(=O)C2COc3ccccc3O2)C1 (configuration not stated) returned Rin1 Abl inh 1.2, Arrestin-AP2 inh 3.0, STK33 inh -0.8 and GSK3A inh 0.9.
`Cc1cc(NC(=O)c2ccc(N3CCCC3)c([N+](=O)[O-])c2)no1` gave Rin1 Abl inh -2.5, Arrestin-AP2 inh 97.6*, STK33 inh -0.3, Dyrk1A ADPGlo 3.3, GSK3beta inhib -5.0, GSK3A inh -1.0, Arr-AP2 CP1 -3.3 and GST-FITC bead 23.2.
Screening COCC1CCCN(C(=O)c2ccc3nc(Cc4cccc(Cl)c4)oc3c2)C1 (configuration not stated) returned Rin1 Abl inh -0.6, Arrestin-AP2 inh -0.8, STK33 inh -1.4, Dyrk1A ADPGlo -10.3, GSK3beta inhib 7.2 and GSK3A inh -1.1.
`Cc1ccc(CSCC(=O)N2CCCC2)cc1` gave Rin1 Abl inh 2.3, Arrestin-AP2 inh 8.0, STK33 inh -1.5, Dyrk1A ADPGlo 1.7, GSK3beta inhib 5.4 and GSK3A inh 1.5.
For Cc1cnc(NC(=O)Nc2ccccc2)c(C)n1 the results were Rin1 Abl inh -2.6, Arrestin-AP2 inh -2.8, STK33 inh 1.3, Dyrk1A ADPGlo 1.4, GSK3beta inhib -0.2, GSK3A inh -3.0, Arr-AP2 CP1 -14.4 and GST-FITC bead -2.4.
Screening CCOc1ccccc1C(=O)Nc1cc2c(cc1N1CCCC1)n(CC)c(=O)n2CC returned Rin1 Abl inh 1.6, Arrestin-AP2 inh 15.5, STK33 inh 9.1, Dyrk1A ADPGlo 1.3, GSK3A inh 0.4, Arr-AP2 CP1 1.4 and GST-FITC bead 0.2.
For Oc1[nH]c2c(Cl)cc(Cl)cc2c1N=NC(=S)NCC1CCCO1 (configuration not stated) the results were Rin1 Abl inh -1.2, Arrestin-AP2 inh 103.9*, STK33 inh -0.9, Dyrk1A ADPGlo -0.8, GSK3beta inhib 1.5, GSK3A inh -3.1, Arr-AP2 CP1 19.8 and GST-FITC bead 1.2.
For Cc1ccc(NC(=O)N2CCCCCC2)cc1C the results were Rin1 Abl inh 0.2, Arrestin-AP2 inh 62.9*, STK33 inh -1.4, Dyrk1A ADPGlo -0.5, GSK3beta inhib -0.4, GSK3A inh -0.2, Arr-AP2 CP1 -13.6 and GST-FITC bead -3.9.
`COc1cc2c(cc1NC(=O)C(C)Sc1ccc(NC(C)=O)cc1)oc1ccccc12` (configuration not stated) gave Rin1 Abl inh -0.1, Arrestin-AP2 inh 0.4, STK33 inh -0.8, Dyrk1A ADPGlo -1.6, GSK3beta inhib -1.7, GSK3A inh 3.2, Arr-AP2 CP1 2.1 and GST-FITC bead -6.5.
`CCOc1ccc(C(=O)NCC(=O)NC(C)CCc2ccccc2)cc1OCC` (configuration not stated) gave Rin1 Abl inh -0.6, Arrestin-AP2 inh -1.4, STK33 inh -1.5, Dyrk1A ADPGlo -2.7 and GSK3beta inhib 1.9.
`CC(C)c1ccc2[nH]c(O)c(N=NC(=O)c3cccc(S(=O)(=O)Nc4ccccc4Cl)c3)c2c1` gave Rin1 Abl inh -1.8, Arrestin-AP2 inh 99.7*, STK33 inh 0.1, Dyrk1A ADPGlo 0.4, GSK3beta inhib 1.9, GSK3A inh 3.8, Arr-AP2 CP1 -4.2 and GST-FITC bead -4.8.
`CCOCCCNS(=O)(=O)c1ccc(NC(=O)c2ccc(OC)c([N+](=O)[O-])c2)cc1` gave Rin1 Abl inh 4.3, Arrestin-AP2 inh 55.8*, STK33 inh -1.3, Dyrk1A ADPGlo 1.1, GSK3beta inhib 0.3, GSK3A inh -1.4, Arr-AP2 CP1 10.1 and GST-FITC bead 7.3.
For Cc1ccc(NC(=O)Nc2cnccn2)cc1C the results were Rin1 Abl inh -0.8, Arrestin-AP2 inh 8.8, STK33 inh 0.3, Dyrk1A ADPGlo -12.1, GSK3beta inhib 4.3, GSK3A inh -0.6, Arr-AP2 CP1 2.8 and GST-FITC bead -1.6.
For Cc1c(C(=O)N/N=C/c2ccc(N(C)C)cc2)[nH]c2ccc(Cl)cc12 the results were Rin1 Abl inh -5.0, Arrestin-AP2 inh 90.2*, STK33 inh -1.3, Dyrk1A ADPGlo 0.7, GSK3beta inhib 1.6, Arr-AP2 CP1 13.8 and GST-FITC bead -6.6.
Screening CCN(CC)C(=O)c1[nH]cnc1C(=O)NC1CCN(C(=O)OC(C)(C)C)CC1 returned Rin1 Abl inh 4.5, Arrestin-AP2 inh 22.3, STK33 inh 0.5, Dyrk1A ADPGlo 7.3 and GSK3A inh 4.4.
COc1ccc2nc(Cl)c(/C=N/Nc3ccccn3)cc2c1 was read as Rin1 Abl inh -1.2, Arrestin-AP2 inh 59.0*, STK33 inh -1.8, Dyrk1A ADPGlo 4.5, GSK3beta inhib -0.6, GSK3A inh 1.6, Arr-AP2 CP1 -9.2 and GST-FITC bead -13.2.
For CCOc1ccccc1N1CCN(Cc2cccc(OC)c2O)CC1 the results were Rin1 Abl inh 3.5, Arrestin-AP2 inh 13.4, STK33 inh -3.4, Dyrk1A ADPGlo -0.5, GSK3beta inhib -8.8 and GSK3A inh 0.4.
Screening COc1ccccc1NC(=O)N(C)C[C@@H]1OCc2cnnn2CCCC(=O)N([C@@H](C)CO)C[C@H]1C returned Rin1 Abl inh -3.6.
`COc1cc(NC(=O)COc2ccccc2)c(OC)cc1NC(C)=O` gave Rin1 Abl inh 2.5, Arrestin-AP2 inh 60.0*, Dyrk1A ADPGlo -3.0, GSK3beta inhib 0.9, GSK3A inh -1.6, Arr-AP2 CP1 -1.2 and GST-FITC bead -9.8.

Bioassay records from PubChem.
